Test results taken from ChEMBL document CHEMBL1123855, “Synthesis of glycopyranosylphosphonate analogues of certain natural nucleoside diphosphate sugars as potential inhibitors of glycosyltransferases” (J Med Chem, 1987).
Active and inactive are the calls of the source. The rule behind the calls is not given here.

Key:
Vero [1] = experiment: In vitro antiviral activity was evaluated against vero cell lines infected with Parainfluenza virus type 3; non toxic at concentrations as high as 50000 uM; type: functional, cell-based; settings: Chlorocebus sabaeus
Vero [2] = experiment: In vitro antiviral activity was evaluated against vero cell lines infected with visna virus; non toxic at concentrations as high as 50000 uM; type: functional, cell-based; settings: Chlorocebus sabaeus
Vero [3] = experiment: In vitro antiviral activity was evaluated against vero cell lines infected with adenovirus type 2; non toxic at concentrations as high as 50000 uM; type: functional, cell-based; settings: Chlorocebus sabaeus
L1210 = experiment: In vitro antitumor activity was evaluated against L1210 leukemia cell lines; No activity; type: functional, cell-based; settings: Mus musculus
Vero [4] = experiment: In vitro antiviral activity was evaluated against vero cell lines infected with herpes simplex virus type-2; non toxic at concentrations as high as 50000 uM; type: functional, cell-based; settings: Chlorocebus sabaeus
CCRF-CEM [5] = experiment: In vitro antitumor activity was evaluated against human T-lymphoblastic leukemia cell lines; no = No activity; type: functional, cell-based
Vero [6] = experiment: In vitro antiviral activity was evaluated against vero cell lines infected with rhino virus; non toxic at concentrations as high as 50000 uM; type: functional, cell-based; settings: Chlorocebus sabaeus
WIL2 [7] = experiment: In vitro antitumor activity was evaluated against human B-lymphoblastic leukemia cell lines; no = No activity; type: functional, cell-based
CCRF-CEM [8] = experiment: In vitro antitumor activity was evaluated against human T-lymphoblastic leukemia cell lines; Slight activity; type: functional, cell-based
WIL2 [9] = experiment: In vitro antitumor activity was evaluated against human B-lymphoblastic leukemia cell lines; Slight activity; type: functional, cell-based
Vero [10] = experiment: In vitro antiviral activity was evaluated against vero cell lines infected with influenza virus; Slightly active at concentrations as high as 50000 uM; type: functional, cell-based; settings: Chlorocebus sabaeus
[11] = molecular target: N-acetyllactosaminide alpha-1,3-galactosyltransferase (Mus musculus) (UniProt P23336); experiment: Inhibition of galactosyltransferase activity secreted by L1210 leukemia cells grown in mouse peritoneal ascites at 50 ug/mL (89 uM); type: cell-based
Sequence of N-acetyllactosaminide alpha-1,3-galactosyltransferase (Mus musculus) (P23336 whole entry): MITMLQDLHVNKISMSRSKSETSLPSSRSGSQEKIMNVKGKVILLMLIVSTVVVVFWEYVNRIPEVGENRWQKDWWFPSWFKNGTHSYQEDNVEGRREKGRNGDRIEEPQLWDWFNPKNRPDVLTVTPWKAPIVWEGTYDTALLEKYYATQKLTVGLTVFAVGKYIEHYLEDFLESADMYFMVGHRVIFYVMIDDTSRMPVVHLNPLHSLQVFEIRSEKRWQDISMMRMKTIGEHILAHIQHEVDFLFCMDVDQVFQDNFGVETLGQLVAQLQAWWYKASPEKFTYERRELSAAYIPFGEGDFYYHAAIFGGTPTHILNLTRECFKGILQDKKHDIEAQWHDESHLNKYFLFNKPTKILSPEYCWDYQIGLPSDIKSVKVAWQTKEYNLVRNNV
Method in brief: (§1)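 Galactosyltransferase from cell-free ascites fluid of DBA/2J mice implanted 5-7 days earlier with 10^5 L1210 cells, cells removed by centrifugation. Medium: ovalbumin 1 mg/mL acceptor, 0.1 M cacodylate pH 7.0, 10 mM MnCl2, 2 mM AMP, inhibitor 20 or 50 ug/mL, UDP-galactose varied 1-80 uM plus UDP-[3H]galactose. 30 min, 37 °C. Stopped with PTA/HCl; washed precipitate scintillation-counted. Duplicates.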

[12] = molecular target: N-acetyllactosaminide alpha-1,3-galactosyltransferase (Mus musculus) (UniProt P23336); experiment: Inhibition of galactosyltransferase activity secreted by L1210 leukemia cells grown in mouse peritoneal ascites at 20 ug/mL (35 uM); type: cell-based; method in brief: as §1

SMILES	Activity (Vero [1])	Activity (Vero [2])	Activity (Vero [3])	Cytotoxiciy (L1210)	Activity (Vero [4])	Cytotoxiciy (CCRF-CEM [5])	Activity (Vero [6])	Cytotoxiciy (WIL2 [7])	Cytotoxiciy (CCRF-CEM [8])	Cytotoxiciy (WIL2 [9])	Activity (Vero [10])	inhibition [11] [%]	inhibition [12] [%]
O=P(O)(O)[C@H]1O[C@@H](CO)[C@H](O)[C@H](O)[C@@H]1O (stereo in doubt; 19)	inactive	inactive	inactive	No activity	inactive	No activity	inactive	No activity					
CC(=O)OP(=O)(O)C1OC(COCc2ccccc2)C(OCc2ccccc2)C(OCc2ccccc2)C1OCc1ccccc1 (stereo not drawn)	inactive	inactive	inactive	No activity	inactive	No activity	inactive	No activity					
Nc1ncnc2c1ncn2C1O[C@H](COP(=O)(O)OP(=O)(O)C2O[C@H](CO)[C@@H](O)[C@H](O)[C@H]2O)[C@@H](O)[C@H]1O (stereo partly drawn)	inactive	inactive	inactive	No activity	inactive		inactive		Weak activity	Weak activity			
O=P(O)(O)[C@H]1O[C@@H](CO)[C@H](O)[C@H](O)[C@@H]1O (stereo in doubt; 17)	inactive	inactive	inactive	No activity	inactive	No activity	inactive	No activity					
O=P(O)(O)[C@H]1O[C@@H](CO)[C@@H](O)[C@H](O)[C@@H]1O	inactive	inactive	inactive	No activity	inactive	No activity	Slightly active	No activity			inactive		
O=c1ccn(C2O[C@H](COP(=O)(O)OP(=O)(O)C3O[C@H](CO)[C@@H](O)[C@H](O)[C@H]3O)[C@@H](O)[C@H]2O)c(=O)[nH]1 (stereo partly drawn)												58	50
